# STAT1 blocker: STAT1 signaling inhibition | NIH 3T3 STAT1-luciferase reporter, IFN-gamma, luminescence | inhibition, % at 5.5 µM | actives 0.35% (n = 200,000) | AID 920;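 active means inhibition above a set limit, the mean inhibition across all tested compounds plus 3 SD, cut at about 34% in these data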
# STAT3 inh: reduces IL-6 driven STAT3 reporter signal; U3A cells, IL-6 STAT3-luciferase reporter, luminescence; host cell line lacks STAT1; inhibition, % at 5.5 µM; actives 0.89% (n = 190,000); AID 862;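 active means inhibition above the mean inhibition across all screened compounds plus 3 SD, cut at about 44% in these data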
# NF-kB expr up: raises NF-kB expression in human neuronal cells | NF-kB reporter expression; stronger effect = higher value | fold change at 12.5 µM | actives 1.6% (n = 190,000); in the data active means fold change above about 3.3
# APP 5'UTR act: APP 5'UTR luciferase reporter activation; SH-SY5Y APP 5'UTR luciferase reporter, luminescence; zero percent = DMSO vehicle wells; activation, % at 2 µM; actives 1% (n = 190,000);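 active means activation above a set limit, based on mean plus 3 SD of controls, cut at about 140% in these data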
# STAT1 act: activators of IFN-gamma induced STAT1 signaling; activation (% of control), % at 5.5 µM; actives 2.6% (n = 200,000); NIH 3T3 STAT1-luciferase reporter, luminescence; 100% = IFN-gamma alone, no compound;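 active means activation above the screen-wide mean activation plus 3 SD, cut at about 130% in these data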
# STAT3 activator: activators of IL-6 induced STAT3 signaling; U3A cells, IL-6 STAT3-luciferase reporter, luminescence; 100% = signal with IL-6 EC80 alone; activation (% of control), % at 5.6 µM; actives 0.91% (n = 190,000); AID 871;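 active means activation above the screen-wide mean of compound activation plus 3 SD, cut at about 130% in these data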
#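 Assay system – human STAT1-deficient U3A cells with stable STAT3-luciferase reporter · Also added – IL-6 (33 ng/mL) · Schedule – compound 1 h, then IL-6 6 h at 37 °C · Technique – reporter luminescence signal · Evaluation – % activation versus median of IL-6-stimulated wells · Benchmarks – IL-6-only wells as 100% reference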
# Hits are given with their value; 0 = inactive; - = no result given. Sampled rows, rich in hits. Any-hit rate of the full collection: about 4.9%.
SMILES,STAT1 blocker,STAT3 inh,NF-kB expr up,APP 5'UTR act,STAT1 act,STAT3 activator
O=C(CN(Cc1ccco1)C(=O)Cn1nnc(-c2cccs2)n1)NCC1CCCO1 (stereo not given),0,0,0,0,0,0
COc1cc([N+](=O)[O-])ccc1N/C=C/C(=O)c1cccs1,47,73,4.3,136,0,0
OC1(c2cccc(C(F)(F)F)c2)CCN(c2ncnc3c2[nH]c2ccccc23)CC1,0,0,0,0,0,0
Cc1nc(-c2ccccc2)sc1-c1ccn[nH]1,0,0,0,164,0,0
Cc1ccc(CNC(=O)c2ccc(OCC3CCCO3)cc2)cc1 (stereo not given),0,0,0,0,0,0
Cn1cc(CN2CCC(C(O)c3cccs3)CC2)c(-c2cccc(Cl)c2)n1 (stereo not given),0,0,0,0,0,0
COc1ccc(NC2=C3CC(C)CC=C3N(c3ccc(OC)cc3)C2=O)cc1 (stereo not given),0,0,0,0,0,0
Clc1ccc(-n2nnc(-c3nccs3)n2)cc1Cl,0,-,4.79,199.0,0,-
c1ccc(Cn2c(SCc3nc4ccccc4s3)nnc2-c2ccco2)cc1,0,0,0,0,0,0
CCn1c(/C=C/c2c[nH]c3ccccc23)nc2ccccc2c1=O,0,0,3.4,182,148,0
CC(=O)Nc1ccc(N=Cc2c(O)c(C(=O)Nc3ccccc3)cc3ccccc23)cc1,0,0,0,0,0,145
CCOC(=O)c1c(-c2ccccc2)cn2c(C)cc(C)nc12,0,0,0,0,138.1,0
COc1ccc(S(=O)(=O)n2nc(OC(=O)c3cccs3)cc2NC(=O)c2cccs2)cc1,0,-,0,0,0,-
CC(=O)N(/N=C1\Sc2ccccc2C1=O)c1cccc(C)c1,0,0,7.1,136,0,0
O=C(NCCSc1c[nH]c2ccccc12)c1ccc2c(c1)OCO2,0,0,0,0,0,0
c1cncc(Nc2nc(-c3cccs3)cs2)c1,0,0,0,0,132,141
Cn1c(-c2ccc(F)cc2)cnc1SCC(=O)N1CCCCC1,0,0,3.92,0,138.5,0
COc1cc(OC)cc(C(=O)Nc2ccc([N+](=O)[O-])cn2)c1,0,0,0,0,0,0
O=[N+]([O-])c1nn(-c2ccc3c(c2)OCCO3)n(O)c1=NCc1ccccc1Cl,0,0,0,0,146,0
Fc1ccccc1/C=N/Nc1ncnc2ccccc12,0,0,7.91,0,0,0
O=C(CC(=O)c1cc(Cl)ccc1O)c1ccccc1,0,0,0,0,131.4,0
CC(=O)Nc1nc2ccccc2[nH]1,0,0,0,0,0,0
Clc1ccc(-c2nc3nc4ccccc4nc3n2Cc2ccco2)cc1,0,0,3.7,0,0,0
O=C(Nc1ccc([N+](=O)[O-])cc1)c1ccccc1F,0,0,0,0,137.7,0
CCO[C@@H]1OC(C(=O)Nc2ccccc2)=C[C@H](C2CC2)[C@H]1CCCO,0,-,0,0,0,-
SMILES,STAT1 blocker,STAT3 inh,NF-kB expr up,APP 5'UTR act,STAT1 act,STAT3 activator
COc1ccc(-n2c(C)nc3c(cnn3-c3ccc(C)cc3)c2=O)cc1,0,0,0,0,0,0
N#CCOC(=O)c1c2c(nc3ccccc13)CCC2,0,0,0,0,0,0
CN(c1ccc(O)cc1)c1nc(-c2cccs2)cs1,0,0,7,173,141,0
CCOC(=O)c1sc(NC(=O)Nc2ccc(Cl)cc2)nc1C,0,0,0,0,129.1,0
c1ccc2c(c1)nc(NC1CCCCC1)c1nncn12,0,0,0,0,0,136
Cc1ccc2nc(SCC(=O)NCc3ccco3)c(C#N)cc2c1,0,0,0,137.3,0,0
CCc1nc(SCc2ccc(F)cc2)[nH]c(=O)c1C#N,0,0,0,0,0,0
CCCCNC(=O)COC(=O)c1ccc(F)cc1Cl,0,0,0,0,0,0
Cn1c(=O)c(-c2ccccc2N)nc2ccccc21,0,0,0,0,0,0
O=c1cc(CN2CCCc3ccccc32)nc2sccn12,0,0,0,0,0,0
Cc1c(Cl)cccc1N1CC(C)(C)C1=O,0,0,0,0,0,0
CCOC(=O)c1c(NC(=O)CSC(=S)N2CCOCC2)sc(C)c1C,0,0,0,0,0,0
Cc1ccc(Nc2nc(-c3cccs3)cs2)nc1,64,80,4.9,172,0,0
Cc1ccc2nc(-c3ccc(N4C(=NC(=O)CCC(=O)O)SC5CS(=O)(=O)CC54)cc3)sc2c1 (stereo not given),0,0,0,0,134,0
Cc1cc(C)cc(OCC(=O)NNC(=O)CCC(=O)NCc2ccccc2)c1,0,0,0,-,0,0
O=C(COC(=O)c1cccnc1Cl)NCC1CCCO1 (stereo not given),0,0,0,0,0,0
Cc1oncc1-c1csc(-c2ccccc2Cl)n1,0,0,0,0,143,0
O=C(NC1CCN(C(=S)NCCc2ccccc2)CC1)C1CCCCC1,0,0,0,0,0,0
COCC(=O)Nc1nc2ccccc2s1,0,0,0,0,0,0
Cc1ccc(/C=N/n2cc(-c3ccccc3)[nH]c2=S)s1,0,0,0,0,129,0
C/C(=N\NC(=O)c1ccoc1C)c1cccnc1,0,0,12,152,143,0
O=C(Nc1ccc2ccccc2c1)c1cccnc1,0,0,5,0,137,0
COC(=O)/C(C#N)=C1/C=Cc2ccccc2N1,0,0,0,0,130,0
Clc1ccc(OCCSc2ncccn2)c(Br)c1,0,0,0,174,144,0
c1ccc(-c2nc(-c3ccco3)cs2)nc1,0,0,0,0,130,0
SMILES,STAT1 blocker,STAT3 inh,NF-kB expr up,APP 5'UTR act,STAT1 act,STAT3 activator
O=C(NCc1cccnc1)c1cn(-c2ccccc2)nc1-c1ccccc1,0,0,0,0,0,0
c1ccc(-c2nnc(-c3cccc(-c4nnc(-c5ccccc5)o4)c3)o2)cc1,0,0,-,0,0,0
CCOC(=O)c1ccc(Oc2c(C)oc3cc(OS(C)(=O)=O)ccc3c2=O)cc1,0,0,0,0,0,0
COc1ccc(-c2csc(NC(=O)c3ccccc3NS(=O)(=O)c3ccc(F)c(F)c3)n2)cc1,63,79,0,0,0,0
CC(C)C(=O)Nc1ccc2c(c1)C(=O)NC2=O,0,0,0,0,0,0
Cc1ccc(NC(=O)c2onc(C)c2Cl)cc1,0,0,0,0,0,0
COC(=O)c1ccc(CSC2=NCCS2)cc1,0,0,0,0,130,0
Cc1ccc2nc(Cc3ccc(N)cc3)[nH]c2c1,0,0,0,160,131,0
Fc1ccccc1CSc1nnc(-c2ccccc2)o1,0,0,5,139,145,0
Cc1cc(C2=NNC(=NC3CCCCC3)SC2)c(C)n1-c1c(C)n(C)n(-c2ccccc2)c1=O,0,0,0,0,0,0
